These results are taken from ChEMBL document CHEMBL2384939, “Synthesis of pyrazolo[1,5-a]pyrimidine linked aminobenzothiazole conjugates as potential anticancer agents” (Bioorg Med Chem Lett, 2013).

The test system of assay [1] is A549. As to the kind of experiment: Cell cycle arrest at human A549 cells assessed as accumulation at sub G1 phase at 1 uM after 48 hrs by propidium iodide-staining-based FACS flow cytometric analysis (reference value: 1.02%). Format: functional. A general note: In flow cytometry, cells or beads pass a laser one at a time.
The test system of assay [2] is NCI-H322M. As to the kind of experiment: Cytotoxicity against human NCI-H322M cells after 48 hrs by MTT assay. The assay is classed as functional. (In general: Tetrazolium assays rely on reduction of a dye to a coloured formazan, in cell work by metabolically active cells.)
Assay [3] deals with A549. As to the kind of experiment: Cell cycle arrest at human A549 cells assessed as accumulation at sub G1 phase at 2 uM after 48 hrs by propidium iodide-staining-based FACS flow cytometric analysis (reference value: 1.02%). Format: functional.
The subject of assay [4] is RPMI-8226. As to the kind of experiment: Cytotoxicity against human RPMI8226 cells after 48 hrs by MTT assay. The assay is classed as functional. The settings on record: RPMI-8226, 48 h.
Assay [5] has as its system NCI-H23. As to the kind of experiment: Cytotoxicity against human NCI-H23 cells after 48 hrs by MTT assay. Format: functional. The settings on record: NCI-H23, 48 h.
In assay [6] the test system is OVCAR-3. Nature of the assay: Cytotoxicity against human OVCAR3 cells after 48 hrs by MTT assay. The assay is classed as functional. The settings on record: OVCAR-3, 48 h.
For assay [7], the system named is SNB-19. Nature of the assay: Cytotoxicity against human SNB19 cells after 48 hrs by MTT assay. Format: functional. As to conditions: SNB-19, 48 h.
Assay [8] concerns SNB-75. Nature of the assay: Cytotoxicity against human SNB75 cells after 48 hrs by MTT assay. The settings on record: SNB-75, 48 h. Format: functional.
Assay [9] has as its system OVCAR-4. As to the kind of experiment: Cytotoxicity against human OVCAR4 cells after 48 hrs by MTT assay. The settings on record: OVCAR-4, 48 h. The assay is classed as functional.
Assay [10] has as its system BT-549. As to the kind of experiment: Cytotoxicity against human BT549 cells after 48 hrs by MTT assay. Format: functional. The settings on record: BT-549, 48 h.
Assay [11] concerns MDA-MB-231. As to the kind of experiment: Cytotoxicity against human MDA-MB-231 cells after 48 hrs by MTT assay. As to conditions: MDA-MB-231, 48 h. The assay is classed as functional.
Assay [12] deals with MOLT-4. As to the kind of experiment: Cytotoxicity against human MOLT4 cells after 48 hrs by MTT assay. The assay is classed as functional. The settings on record: MOLT-4, 48 h.
The test system of assay [13] is NCI-H226. Nature of the assay: Cytotoxicity against human NCI-H226 cells after 48 hrs by MTT assay. The assay is classed as functional. As to conditions: NCI-H226, 48 h.
Assay [14] deals with NCI-H460. Nature of the assay: Cytotoxicity against human NCI-H460 cells after 48 hrs by MTT assay. The assay is classed as functional. As to conditions: NCI-H460, 48 h.
Assay [15] relates to UO-31. As to the kind of experiment: Cytotoxicity against human UO31 cells after 48 hrs by MTT assay. The settings on record: UO-31, 48 h. The assay is classed as functional.
Assay [16] has as its system HeLa. As to the kind of experiment: Cytotoxicity against human HeLa cells after 48 hrs by MTT assay. Format: functional, cell-based. The method, boiled down: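 MTT assay: […] were plated in DMEM with 10% FBS and incubated for 24 h at 37 °C under CO2. Compounds diluted in culture medium were added alongside a vehicle control for 48 h. MTT (10 µl of a 5 mg/ml stock) was added for a further 4 h. The supernatant was then removed, the formazan dissolved in DMSO, and absorbance read at 540 nm. IC50 was derived.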

The test system of assay [17] is M14. As to the kind of experiment: Cytotoxicity against human M14 cells after 48 hrs by MTT assay. The settings on record: M14, 48 h. The assay is classed as functional.
Assay [18] concerns SN12C. Nature of the assay: Cytotoxicity against human SN12C cells after 48 hrs by MTT assay. The assay is classed as functional.
Assay [19] deals with A498. Nature of the assay: Cytotoxicity against human A498 cells after 48 hrs by MTT assay. The settings on record: A498, 48 h. The assay is classed as functional.
For assay [20], the system named is HCT-116. Nature of the assay: Cytotoxicity against human HCT116 cells after 48 hrs by MTT assay. Format: functional. As to conditions: HCT-116, 48 h.
Assay [21] concerns A549. Nature of the assay: Cell cycle arrest at human A549 cells assessed as accumulation at G0/G1 phase at 2 uM after 48 hrs by propidium iodide-staining-based FACS flow cytometric analysis (reference value: 81.33%). The assay is classed as functional.
Assay [22] concerns CCRF-CEM. As to the kind of experiment: Cytotoxicity against human CCRF-CEM cells after 48 hrs by MTT assay. The assay is classed as functional.
For assay [23], the system named is SK-MEL-5. As to the kind of experiment: Cytotoxicity against human SK-MEL-5 cells after 48 hrs by MTT assay. The assay is classed as functional. As to conditions: SK-MEL-5, 48 h.
Assay [24] relates to KM12. Nature of the assay: Cytotoxicity against human KM12 cells after 48 hrs by MTT assay. Format: functional. As to conditions: KM12, 48 h.
The subject of assay [25] is LOX IMVI. As to the kind of experiment: Cytotoxicity against human LOXIMVI cells after 48 hrs by MTT assay. The assay is classed as functional.
Assay [26] concerns MDA-MB-435. As to the kind of experiment: Cytotoxicity against human MDA-MB-435 cells after 48 hrs by MTT assay. Format: functional. The settings on record: MDA-MB-435, 48 h.
Assay [27] deals with SK-MEL-28. Nature of the assay: Cytotoxicity against human SK-MEL-28 cells after 48 hrs by MTT assay. Format: functional. As to conditions: SK-MEL-28, 48 h.
Assay [28] concerns CAKI-1. Nature of the assay: Cytotoxicity against human Caki1 cells after 48 hrs by MTT assay. The assay is classed as functional. The settings on record: CAKI-1, 48 h.
A short description of assay [29]: Cytotoxicity against human NCI-ADR-RES cells after 48 hrs by MTT assay. Format: functional.

As a reminder, the GI50 is the concentration at which growth is held to half of that of the control. Usually IC50 stands for the concentration that gives 50% inhibition. Lower therefore signals greater potency in that assay. On to `O=C(Nc1nc2ccccc2s1)c1cc(-c2ccc(F)cc2)n2nc(-c3ccccc3)cc2n1`, for which the Activity in assay [1] is recorded as 4.01%; in assay [3], 3.75%; in [21], 28.75%. Also, the GI50 in [2] turned out to be 5.8 µM; in assay [4], 5.5 µM; in [5], 2.8 µM; in assay [6] it was 1.9 µM; in assay [7] it was 5.2 µM; in assay [8] it was 1.7 µM. Moreover, the GI50 in [9] was determined as 1.8 µM; in assay [10], 2 µM; in assay [11] it was 2.3 µM; in assay [12], 21 µM; in assay [13], 6.3 µM; in assay [14], 2.1 µM. Besides, the GI50 in assay [15] was 1.9 µM; in assay [17], 3.1 µM; in [18] it was 6.4 µM; in assay [19], 1.8 µM; in assay [20], 2.7 µM; in assay [22] it was 1.8 µM. In assay [16], this compound registered an IC50 of 2.63 µM.

On to `COc1cc(-c2cc(C(=O)Nc3nc4ccccc4s3)nc3cc(-c4ccccc4)nn23)cc(OC)c1OC`, for which the Activity was 11.77% in assay [1], 9.05% in assay [3] and 32.18% in [21]. Also, the 50% growth inhibitory concentration (GI50) was determined as 67.5 µM in assay [2]; 11.5 µM in assay [5]; 13.8 µM in assay [23]; 13.3 µM in [6]; 16.7 µM in assay [7]; 2.7 µM in assay [8]. Besides, the concentration for 50% growth inhibition (GI50) was determined as 22 µM in assay [24]; 6.3 µM in assay [10]; 5.6 µM in [11]; 5.5 µM in assay [25]; 27 µM in assay [13]; 29 µM in [14]. Further, the GI50 worked out at 2.6 µM in [26]; 3.3 µM in [27]; 2.3 µM in [17]; 85 µM in assay [18]; 9.2 µM in assay [19]; 53.7 µM in assay [28]. The values for the GI50 in assay [20], in assay [29] and in [22] were 4.5 µM, 19.6 µM and 54 µM, respectively. This compound showed an IC50 in assay [16] of 7.07 µM.
